# Diaphorase inh: diaphorase inhibition or chemical oxidation counter-screen. inhibition, % at 20 µM. diaphorase resazurin-to-resorufin fluorescence, NADH, 16 min; bacterial (C. kluyveri) enzyme, not human. actives 0.69% (n = 190,000). AID 1217;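 active = primary screen inhibition at 20 µM above a set limit, cut at about 50% in these data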;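 also: plate controls were DMSO with full reaction for no effect and wells lacking NADH for full effect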
#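 Test system: bacterial diaphorase enzyme (C. kluyveri); Quantity: 0.14 U/mL diaphorase, enzyme working solution; Times: reaction incubation of 16 min at room temperature; Measured by: fluorescence of resorufin formed from resazurin, Ex 544/Em 590 nm; Benchmarks: positive control minus NADH, DMSO neutral control.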
# WT yeast gro inh: growth inhibition of WT yeast, mitochondrial fusion screen | actives 2.1% (n = 190,000) | AID 1362 | inhibition, % at 10 µM | mitochondrial fusion phenotypic screen, WT strain; in the data active = inhibition above about 58%; tested in S. cerevisiae
# G6PDH counter: inhibits Leuconostoc G6PDH, flagging false hits in G6PDH-based assays; actives 0.12% (n = 200,000); inhibition, % at 5 µM; Purified L. mesenteroides G6PDH, diaphorase/resazurin coupled fluorescence, 45 min
# L major viab: reduces viability of Leishmania major promastigotes. inhibition, % at 10 µM. resazurin fluorescence viability. actives 9% (n = 200,000);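 also: promastigotes grown with compound for 44 hours at 28 °C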
# Diaphorase act: counter-screen for diaphorase-based assays: diaphorase activators and chemical reducers. activation factor at 20 µM. Diaphorase/resazurin coupled assay, resorufin fluorescence, 16 min; active compounds read high; 1 = vehicle wells, 0 = NADH-free wells. AID 1229. actives 0.005% (n = 190,000);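 active = diaphorase activity raised at least twofold by the compound at 20 µM; inactive = activation factor below 2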
#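 Assay system: Purified diaphorase enzyme from Clostridium kluyveri | Amount: Enzyme 0.07 U/mL final | Dosing: Compound 20 µM once, DMSO 1% | Timing: 16 min reaction at room temperature | Detection: Fluorescence, excitation 544 nm and emission 590 nm | Evaluation: Higher resorufin formation from activation or reduction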
# L major 1uM: L. major promastigote growth inhibition, 1 uM repeat. shares compounds with L major viab. resazurin fluorescence, 48 h. inhibition, % at 1 µM. actives 13% (n = 1,100);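 active = inhibition above about 50% in both repeat tests, limit read from the data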
# Numbers without * were called inactive; x = not tested or not shown. Most compounds without a hit are left out; they make up all but 11% or so of the library. Rule as the data show it, unless noted: active = inhibition above about 50%; inactive = the rest.
SMILES,Diaphorase inh,WT yeast gro inh,G6PDH counter,L major viab,Diaphorase act,L major 1uM
CN1/C(=C\C=C2C(=O)NC(=O)NC2=O)C(C)(C)c2ccccc21,26,8,4,2,0.7,x
C=CCN1C(=O)C2(C(C(=O)OCC)=C(N)Oc3ccccc32)c2c1c1ccccc1oc2=O (stereo unspecified),7,4,9,6,0.9,x
COc1ccc(Oc2cc(NC(=O)c3nn(C)cc3[N+](=O)[O-])cc([N+](=O)[O-])c2)cc1,22,13,0,11,0.8,x
CCOC(=O)C(O)(c1cn(C)c2ccccc12)C(F)(F)F (stereo unspecified),4,13,5,0,1,x
CC(C)(C)c1ccc(C(=O)C2CCCN(C3CCC3)C2)cc1 (stereo unspecified),6,46,3,93*,0.9,80*
NC(=O)c1cn(C2OC(CO)C(O)C2O)c2ncnc(N)c12 (stereo unspecified),-1,14,2,99*,1,97*
COc1ccc(-c2cc(-c3ccccc3)[n+](C)c(-c3ccccc3)c2)cc1,7,33,0,100*,0.9,11
COC(=O)C1CN(C#N)N(c2ccc(Cl)cc2)C12c1ccccc1-c1ccccc12 (stereo unspecified),8,74*,7,100*,0.9,101*
CCNC(=O)NC(=O)C(C)OC(=O)c1c(C)nn(Cc2ccccc2Cl)c1Cl (stereo unspecified),10,5,4,51*,0.9,-12
O=C1C=C2C=C[C@H]3C[C@]2(O1)[C@@H]1CCCCN13,7,-13,7,51*,0.9,-2
Cc1ccc(/C=C2/C(=O)NC(=O)N(CC3CCCO3)C2=O)s1 (stereo unspecified),12,-11,3,47,0.9,x
CCNC(=O)[C@H]1O[C@@H](n2cnc3c(N)ncnc32)[C@H](O)[C@@H]1O,-45,-2,0,x,1.5,x
O=C(NC[P+](=O)O)OCc1ccccc1,0,3,-1,-8,1,x
CN1/C(=C\C=C\C2=[N+](C)c3ccc4ccccc4c3C2(C)C)C(C)(C)c2ccccc21,-1,16,6,98*,1,101*
O=C1CC(c2cccnc2)=NN1c1ccccc1,19,2,6,2,0.8,x
CCNC(=O)NC(=O)C(C)OC(=O)c1c(C)nn(Cc2ccccc2)c1Cl (stereo unspecified),14,-1,4,-3,0.9,x
COc1ccc(-c2nc3ccccc3c(=O)n2-c2ccc(OC)cc2)cc1,9,-28,12,-1,0.9,x
CCSc1nnc([C@@H](N)Cc2ccccc2)o1,1,0,20,-3,1,x
C[n+]1c(-c2ccccc2)cc(CCCCc2cc(-c3ccccc3)[n+](C)c(-c3ccccc3)c2)cc1-c1ccccc1,-12,54,1,100*,1.1,95*

# Screening data: PubChem, several laboratories
